These results are taken from ChEMBL document CHEMBL1147663, “Structure-activity relationships of bifunctional peptides based on overlapping pharmacophores at opioid and cholecystokinin receptors” (J Med Chem, 2006).

The target of test [1] is T1, Delta-type opioid receptor (Homo sapiens, UniProt P41143). As to the kind of experiment: Activity against [35S]GTP-gamma-S binding to human delta opioid receptor expressed in HN9.10 cells. Format: functional, cell-based. In outline:
(§1)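 Membranes (10 μg) from HN9.10 cells stably expressing hDOR or rMOR; various drug concentrations in duplicate or triplicate, 90 min at 30 °C in HEPES pH 7.4 with GDP, MgCl2, NaCl, 0.1 nM [35S]GTPγS; filtration, scintillation counting.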

The target of test [2] is T2, Cholecystokinin receptor type A (Homo sapiens) (UniProt P32238).
T2 sequence (whole entry): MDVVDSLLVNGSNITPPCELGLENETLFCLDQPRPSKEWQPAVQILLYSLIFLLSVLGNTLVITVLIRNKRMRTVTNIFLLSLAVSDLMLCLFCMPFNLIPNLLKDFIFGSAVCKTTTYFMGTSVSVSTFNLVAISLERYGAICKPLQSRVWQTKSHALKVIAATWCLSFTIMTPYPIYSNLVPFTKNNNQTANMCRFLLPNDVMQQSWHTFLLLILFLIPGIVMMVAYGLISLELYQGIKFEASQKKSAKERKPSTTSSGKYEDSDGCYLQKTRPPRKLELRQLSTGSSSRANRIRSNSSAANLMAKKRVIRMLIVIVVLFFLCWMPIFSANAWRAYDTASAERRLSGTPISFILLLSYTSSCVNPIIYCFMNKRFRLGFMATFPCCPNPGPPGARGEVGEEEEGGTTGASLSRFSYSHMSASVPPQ
To be noted: HEK293.

In test [3] the target is T1, Delta-type opioid receptor. As to the kind of experiment: Displacement of [3H]DPDPE from human delta opioid receptor expressed in HN9.10 cells. The class given is cell-based. The procedure, abridged:
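HN9.10 cell membranes (50 μg) expressing hDOR, 10 test concentrations with 1.0 nM [3H]DPDPE in 50 mM Tris pH 7.4 with peptidase inhibitors and BSA, 3 h at 25 °C, duplicates; filtration, scintillation counting. Nonspecific with 10 μM naloxone. Ki by Cheng–Prusoff.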

Test [4] concerns the target Mu-type opioid receptor (Cavia porcellus, UniProt P97266). As to the kind of experiment: Agonist activity at mu opioid receptor assessed as inhibition of electrically stimulated Hartley guinea pig ileum contraction. Format: functional, tissue-based. The procedure, abridged: (§2)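 Longitudinal muscle–myenteric plexus strips from male Hartley guinea pig ileum, 1 g tension, oxygenated Krebs at 37 °C; 0.1 Hz, 0.4 ms supramaximal stimulation. […] Integrity checked with 10 nM PL-017. Hill-equation fit, at least four tissues.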

For test [5], the target named is T3, Mu-type opioid receptor (Rattus norvegicus, UniProt P33535). The test is described as follows: Displacement of [3H]DAMGO from rat mu opioid receptor expressed in HN9.10 cells. Format: cell-based. In outline: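 HN9.10 cell membranes (50 μg) expressing rMOR, 10 test concentrations with 1.0 nM [3H]DAMGO in 50 mM Tris pH 7.4 with peptidase inhibitors and BSA, 3 h at 25 °C, duplicates; filtration, scintillation counting. Nonspecific with 10 μM naloxone. Ki by Cheng–Prusoff.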
For orientation: Displacement assays read how much labelled ligand stays bound in the presence of the test substance.

The target of test [6] is T3, Mu-type opioid receptor. The test is described as follows: (§3) Activity against [35S]GTP-gamma-S binding to rat mu opioid receptor expressed in HN9.10 cells. Format: functional, cell-based. The procedure, abridged:
as §1

The target of test [7] is Mu-type opioid receptor (Rattus norvegicus) (UniProt P33535). The description is as §3. Format: functional, cell-based. In outline:
as §1

The target in test [8] is Delta-type opioid receptor (Mus musculus, UniProt P32300). The test is described as follows: Agonist activity at delta opioid receptor assessed as inhibition of electrically stimulated ICR mouse vas deferens contraction. Format: functional, tissue-based. In outline: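 Vas deferens from male ICR mice, in 20 mL baths at 0.5 g tension, Mg-free oxygenated Krebs, 37 °C; electrical stimulation 0.1 Hz, 2.0 ms pulses, supramaximal voltage. Cumulative addition to maximal inhibition; integrity checked with 10 nM DPDPE. IC50 by Hill-equation nonlinear least-squares fit, at least four tissues.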

In test [9] the target is T4, Gastrin/cholecystokinin type B receptor (Homo sapiens, UniProt P32239).
T4 sequence (P32239 whole entry): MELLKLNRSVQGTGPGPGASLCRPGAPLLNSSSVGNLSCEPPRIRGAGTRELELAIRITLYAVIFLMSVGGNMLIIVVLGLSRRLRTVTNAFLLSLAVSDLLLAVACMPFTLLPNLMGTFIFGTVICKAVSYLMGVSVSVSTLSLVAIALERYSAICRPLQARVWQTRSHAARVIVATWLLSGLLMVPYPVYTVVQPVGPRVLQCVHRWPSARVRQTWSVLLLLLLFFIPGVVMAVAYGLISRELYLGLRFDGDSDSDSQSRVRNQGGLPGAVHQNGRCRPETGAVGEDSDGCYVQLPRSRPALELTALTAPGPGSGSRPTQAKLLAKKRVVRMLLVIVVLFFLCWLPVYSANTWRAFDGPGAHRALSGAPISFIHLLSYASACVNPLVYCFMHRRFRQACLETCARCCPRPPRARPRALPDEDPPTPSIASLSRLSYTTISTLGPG
The test is described as follows: Displacement of [125I]CCK-8(SO3) from human CCK2 receptor expressed in HEK293 cells. The class given is cell-based.

Test [10] deals with T4, Gastrin/cholecystokinin type B receptor. The test is described as follows: Antagonist activity at CCK2 receptor expressed in HEK293 cells assessed as accumulation of [3H]inositol phosphates by PI assay. Format: functional, cell-based.
Test [11] deals with T5, Cholecystokinin receptor type A (Homo sapiens, UniProt P32238).
T5 sequence (P32238 whole entry): T2 sequence (whole entry)
The test is described as follows: Displacement of [125I]CCK-8(SO3) from human CCK1 receptor expressed in HEK293 cells. The class given is cell-based.

Test [12] deals with T5, Cholecystokinin receptor type A. As to the kind of experiment: Antagonist activity at CCK1 receptor expressed in HEK 293 cells assessed as accumulation of [3H]inositol phosphates by PI assay. The class given is functional, cell-based, HEK293.
In test [13] the target is Mu-type opioid receptor (Cavia porcellus) (UniProt P97266). As to the kind of experiment: Agonist activity at mu opioid receptor assessed as inhibition of electrically stimulated Hartley guinea pig ileum contraction at 1 uM. The class given is functional, tissue-based. The procedure, abridged: as §2
The target in test [14] is Delta-type opioid receptor (Mus musculus) (UniProt P32300). As to the kind of experiment: Agonist activity at delta opioid receptor assessed as inhibition of electrically stimulated ICR mouse vas deferens contraction at 1 uM. The class given is functional, tissue-based.
Test [15] addresses T6, Gastrin/cholecystokinin type B receptor (Homo sapiens) (UniProt P32239).
T6 sequence (whole entry): T4 sequence (P32239 whole entry)
To be noted: HEK293.

Calls of active or inactive are those of the source. No cut-off for these calls is given here. Where a SMILES comes first, the peptide text is derived from it. [ ]: non-standard residue; d: D form. NMeNle = CCCC[C@H](NC)C(=O)O Some results are limits rather than exact numbers.

T1 sequence (P41143 whole entry): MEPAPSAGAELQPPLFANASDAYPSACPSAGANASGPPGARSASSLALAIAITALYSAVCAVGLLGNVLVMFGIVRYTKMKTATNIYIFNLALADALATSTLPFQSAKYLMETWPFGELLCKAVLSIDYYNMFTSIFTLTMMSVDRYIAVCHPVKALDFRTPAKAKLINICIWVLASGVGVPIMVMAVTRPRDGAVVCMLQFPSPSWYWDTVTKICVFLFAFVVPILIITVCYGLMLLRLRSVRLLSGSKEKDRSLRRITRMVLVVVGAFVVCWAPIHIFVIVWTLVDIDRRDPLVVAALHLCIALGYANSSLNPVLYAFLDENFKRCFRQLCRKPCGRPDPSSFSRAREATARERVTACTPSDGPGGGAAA
Chain of Delta-type opioid receptor (Mus musculus, UniProt P32300) (P32300 whole entry): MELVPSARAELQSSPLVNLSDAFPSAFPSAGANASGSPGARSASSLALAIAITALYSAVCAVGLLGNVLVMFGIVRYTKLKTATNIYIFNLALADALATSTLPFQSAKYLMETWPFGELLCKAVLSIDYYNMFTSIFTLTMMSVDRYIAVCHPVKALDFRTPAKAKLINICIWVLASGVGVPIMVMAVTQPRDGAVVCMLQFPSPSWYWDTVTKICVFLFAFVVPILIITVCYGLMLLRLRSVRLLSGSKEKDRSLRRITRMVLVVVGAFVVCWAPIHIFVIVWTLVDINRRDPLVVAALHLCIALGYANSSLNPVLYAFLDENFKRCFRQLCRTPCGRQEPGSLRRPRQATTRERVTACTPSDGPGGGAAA
T3 sequence (P33535 whole entry): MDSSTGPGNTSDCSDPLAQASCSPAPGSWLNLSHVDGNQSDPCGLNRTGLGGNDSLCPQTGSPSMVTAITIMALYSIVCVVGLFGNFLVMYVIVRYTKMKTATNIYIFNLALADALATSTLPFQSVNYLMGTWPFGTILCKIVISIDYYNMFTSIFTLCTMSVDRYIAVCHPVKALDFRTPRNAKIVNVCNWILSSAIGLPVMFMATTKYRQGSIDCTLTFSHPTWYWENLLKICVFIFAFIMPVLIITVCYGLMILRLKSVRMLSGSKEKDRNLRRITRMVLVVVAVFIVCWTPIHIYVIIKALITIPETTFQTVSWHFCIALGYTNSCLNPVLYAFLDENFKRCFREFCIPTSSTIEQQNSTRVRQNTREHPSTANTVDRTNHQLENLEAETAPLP
Chain of Mu-type opioid receptor (Rattus norvegicus) (P33535 whole entry): as above
Chain of Mu-type opioid receptor (Cavia porcellus) (P97266 whole entry): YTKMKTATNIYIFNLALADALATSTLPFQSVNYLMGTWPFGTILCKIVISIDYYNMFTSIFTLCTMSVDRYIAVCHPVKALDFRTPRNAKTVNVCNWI
Chain of Mu-type opioid receptor (Cavia porcellus, UniProt P97266) (P97266 whole entry): as above
Chain of Delta-type opioid receptor (Mus musculus) (P32300 whole entry): as the sequence (P32300 whole entry) above

The term EC50 denotes the concentration at which the effect is half-maximal. For orientation: Emax means the maximal effect, on the per cent scale that the assay sets. As a reminder, the IC50 is the concentration at which inhibition is half-maximal. By Ki is commonly meant a dissociation constant, usually derived from enzyme kinetics or from competition with a known ligand. As for `CCCC[C@@H](C(=O)N[C@@H](CC(=O)O)C(=O)N[C@@H](Cc1ccccc1)C(N)=O)N(C)C(=O)[C@H](Cc1c[nH]c2ccccc12)NC(=O)CNC(=O)CNC(=O)[C@@H](N)Cc1ccc(O)cc1` (H-YGGW[NMeNle]DF-NH2), the EC50 is 76 nM in test [1], 2 nM on Mu-type opioid receptor [6] and 32 nM in test [10]. Further, the maximal effect (Emax) amounted to 68% in [1] and 100% in test [7]. Besides, the “Log EC50” value in [2] was “inactive”. The IC50 is 200 nM in test [3]; 4200 nM at Mu-type opioid receptor [4]; 550 nM on Mu-type opioid receptor [5]; 220 nM in test [8]; 4.79 nM in [9]. In addition, the Ki in test [3] was found to be 85 nM; on Mu-type opioid receptor [5], 240 nM; in test [9], 4.8 nM.
With `CCCC[C@H](NC(=O)[C@H](Cc1c[nH]c2ccccc12)NC(=O)CNC(=O)[C@@H](CCCC)NC(=O)[C@@H](N)Cc1ccc(O)cc1)C(=O)N[C@@H](CC(=O)O)C(=O)N[C@@H](Cc1ccccc1)C(N)=O`, the EC50 in [1] was 4.5 nM; on Mu-type opioid receptor [6], 0.46 nM; in [12] it was 2500 nM; in [10], 1900 nM. Further, the Emax in [1] worked out at 81%; in test [7] it was 88%. In addition, the IC50 was 6.03 nM in [3]; 210 nM on Mu-type opioid receptor [4]; 60.3 nM at Mu-type opioid receptor [5]; 9.55 nM in [11]; 23 nM in test [8]; 15.1 nM in test [9]. The Ki in test [3] came to 2.6 nM; on Mu-type opioid receptor [5], 26 nM; in [11] it was 9.6 nM; in test [9] it was 15 nM.
A word on the inhibition: it is how much of the control response was suppressed. Turning to `CCCC[C@@H](C(=O)N[C@@H](CC(=O)O)C(=O)N[C@@H](Cc1ccccc1)C(N)=O)N(C)C(=O)[C@H](Cc1c[nH]c2ccccc12)NC(=O)CNC(=O)[C@@H]1CCCN1C(=O)[C@@H](N)Cc1ccc(O)cc1`, the inhibition in [13] worked out at 1.2%; in [14], 5%. In addition, the IC50 is 3390 nM in test [3] and 0.219 nM in test [9]. In addition, the inhibitory constant (Ki) in test [3] came to 1500 nM; in [9], 0.22 nM.
Regarding `CCCC[C@H](NC(=O)[C@H](Cc1c[nH]c2ccccc12)NC(=O)CNC(=O)[C@@H](Cc1ccccc1)NC(=O)[C@@H](N)Cc1ccc(O)cc1)C(=O)N[C@@H](CC(=O)O)C(=O)N[C@@H](Cc1ccccc1)C(N)=O`, the EC50 in [1] is 0.9 nM; at Mu-type opioid receptor [6] it was 1.4 nM; in [12], 300 nM; in test [10], 110 nM. Also, the figures for the Emax in test [1] and in test [7] were 170% and 180%, respectively. Further, the IC50 was 0.427 nM in test [3]; 420 nM on Mu-type opioid receptor [4]; 79.4 nM at Mu-type opioid receptor [5]; 97.7 nM in test [11]; 12 nM in [8]; 25.7 nM in test [9]. In addition, the Ki in test [3] was 0.2 nM; on Mu-type opioid receptor [5], 34 nM; in test [11] it was 98 nM; in test [9] it was 26 nM.
In the case of `CCCC[C@@H](C(=O)N[C@@H](CC(=O)O)C(=O)N[C@@H](Cc1ccccc1)C(N)=O)N(C)C(=O)[C@H](Cc1c[nH]c2ccccc12)NC(=O)CNC(=O)[C@H]1CCCN1C(=O)[C@@H](N)Cc1ccc(O)cc1`, the inhibition in test [13] came out at 13%. Also, the results for the EC50 (in test [1]; at Mu-type opioid receptor [6]; in test [10]) were 890 nM, 900 nM and 36 nM, respectively. Besides, the Emax in test [1] is 110%; in [7], 210%. Moreover, the IC50 in test [3] is 200 nM; at Mu-type opioid receptor [5], 6030 nM; in test [11], 10500 nM; in test [8] it was 890 nM; in [9] it was 2.69 nM. Also, the Ki was 85 nM in test [3], 2600 nM on Mu-type opioid receptor [5], over 10000 nM in [11] and 2.7 nM in test [9].
For the compound `CCCC[C@H](NC(=O)[C@@H](Cc1c[nH]c2ccccc12)NC(=O)CNC(=O)[C@@H](CCCC)NC(=O)[C@@H](N)Cc1ccc(O)cc1)C(=O)N[C@@H](CC(=O)O)C(=O)N[C@@H](Cc1ccccc1)C(N)=O`, the EC50 in test [1] was 4.1 nM; at Mu-type opioid receptor [6], 20 nM. For the same compound, the Emax in test [1] is 75%; in test [7] it was 110%. Moreover, the IC50 was 47.9 nM in test [3]; 1000 nM on Mu-type opioid receptor [4]; 631 nM on Mu-type opioid receptor [5]; 310 nM in test [8]; 2190 nM in test [9]. The Ki was determined as 20 nM in test [3], 270 nM on Mu-type opioid receptor [5] and 2200 nM in test [9]. Besides, in test [15], the “Log EC50” value is “inactive”.
`CCCC[C@@H](NC(=O)[C@@H](N)Cc1ccc(O)cc1)C(=O)NCC(=O)N[C@H](Cc1c[nH]c2ccccc12)C(=O)N(C)[C@@H](CCCC)C(=O)N[C@@H](CC(=O)O)C(=O)N[C@@H](Cc1ccccc1)C(N)=O`: the inhibition in test [13] stood at 8.8%. For the same compound, the “Log EC50” value in test [2] and in test [15] was “inactive” in each case. Besides, the IC50 is 724 nM in [3]; 2880 nM at Mu-type opioid receptor [5]; 9120 nM in [11]; 700 nM in test [8]; 1100 nM in test [9]. For the same compound, the Ki in test [3] turned out to be 310 nM; at Mu-type opioid receptor [5], 1200 nM; in test [11], 910 nM; in test [9] it was 1100 nM. For the same compound, a half-maximal effect at Mu-type opioid receptor [6] (EC50) was put at 250 nM. For the same compound, the Emax in [7] is 47%.
